Test [1] deals with Rattus norvegicus. Kind of test: Antiulcerogenic activity in pylorus ligation-induced gastric ulcer Sprague-Dawley rat model assessed as pH of gastric juice at 7.2 mg/kg, po for 3 days (Rvb =2.60 +/-0.55 ). Format: functional.
In test [2] the test system is Rattus norvegicus. The test is described as follows: Antiulcerogenic activity in pylorus ligation-induced gastric ulcer Sprague-Dawley rat model assessed as pH of gastric juice at 3.6 mg/kg, po for 3 days (Rvb =2.60 +/-0.55 ). Format: functional.
Test [3] relates to Rattus norvegicus. Kind of test: Antiulcerogenic activity in pylorus ligation-induced gastric ulcer Sprague-Dawley rat model assessed as volume of gastric juice at 3.6 mg/kg, po for 3 days (Rvb =5.96 +/-0.80 ml ). Format: functional.
Test [4] concerns Rattus norvegicus. Kind of test: Antiulcerogenic activity in pylorus ligation-induced gastric ulcer Sprague-Dawley rat model assessed as volume of gastric juice at 7.2 mg/kg, po for 3 days (Rvb =5.96 +/-0.80 ml ). Type of test: functional.
Test [5] relates to Rattus norvegicus. The test is described as follows: Antiinflammatory activity against carrageenan-induced paw edema in Sprague-Dawley rat assessed as paw volume at 30 mg/kg, po measured 120 mins post challenge by plethysmometer (reference value: 1.13 +/- 0.04 ml). Type of test: functional. (In general: The carrageenan paw model is a standard test of acute inflammation.)
In test [6] the test system is Mus musculus. The test is described as follows: Antiulcerogenic activity in ethanol-induced gastric ulcer Swiss albino mouse model assessed as inhibition of ulceration at 7.2 mg/kg administered intragastrically for 3 days relative to control. Type of test: functional. The following applies: Stomach, po, 72 h, route intragastric. The gist of the method:
(§1)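 Mice, n = 6 per group, given 3.6 or 7.2 mg/kg, omeprazole 3.6 mg/kg, or vehicle (0.25% w/v carboxymethyl cellulose) for 3 days. After a 24 h fast, 90% ethanol (10 ml/kg) was given intragastrically. Animals were killed 1 h later. Stomachs were opened along the greater curvature and lesion lengths measured under a microscope.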

Test [7] has as its system Rattus norvegicus. The test is described as follows: Antiinflammatory activity against carrageenan-induced paw edema in po dosed Sprague-Dawley rat assessed as inhibition of paw volume measured 180 mins post challenge by plethysmometer. Type of test: functional, organism-based.
In test [8] the test system is Rattus norvegicus. The test is described as follows: Antiinflammatory activity against carrageenan-induced paw edema in Sprague-Dawley rat assessed as paw volume at 30 mg/kg, po measured 60 mins post challenge by plethysmometer (reference value: 0.90 +/- 0.03 ml). Type of test: functional.
Test [9] relates to Rattus norvegicus. Kind of test: Antiinflammatory activity against carrageenan-induced paw edema in Sprague-Dawley rat assessed as paw volume at 20 mg/kg, po measured 60 mins post challenge by plethysmometer (reference value: 0.90 +/- 0.03 ml). Type of test: functional.
In test [10] the test system is Rattus norvegicus. The test is described as follows: Antiulcerogenic activity in pylorus ligation-induced gastric ulcer Sprague-Dawley rat model assessed as stomach H+/K+-ATPase activity measuring Pi release per hour per mg protein at 3.6 mg/kg, po for 3 days (Rvb =11.44 +/-1.5 umol ). Format: functional.
The test system of test [11] is Rattus norvegicus. The test is described as follows: Antiinflammatory activity against carrageenan-induced paw edema in Sprague-Dawley rat assessed as inhibition of paw volume at 10 mg/kg, po measured 180 mins post challenge by plethysmometer. The following applies: 3 h. Format: functional.
The subject of test [12] is Mus musculus. The test is described as follows: Antiulcerogenic activity in ethanol-induced gastric ulcer Swiss albino mouse model assessed as lesion length at 3.6 mg/kg administered intragastrically for 3 days. Type of test: functional, Stomach. The following applies: route intragastric. The gist of the method: as §1
The test system of test [13] is Rattus norvegicus. The test is described as follows: Antiulcerogenic activity in pylorus ligation-induced gastric ulcer Sprague-Dawley rat model assessed as stomach H+/K+-ATPase activity measuring Pi release per hour per mg protein at 7.2 mg/kg, po for 3 days (Rvb =11.44 +/-1.5 umol ). Type of test: functional.
In test [14] the test system is Mus musculus. The test is described as follows: Antiulcerogenic activity in ethanol-induced gastric ulcer Swiss albino mouse model assessed as inhibition of ulceration at 3.6 mg/kg administered intragastrically for 3 days relative to control. Format: functional. The following applies: Stomach, po, 72 h, route intragastric. The gist of the method:
as §1

The test system of test [15] is Rattus norvegicus. Kind of test: Antiinflammatory activity against carrageenan-induced paw edema in Sprague-Dawley rat assessed as inhibition of paw volume at 30 mg/kg, po measured 180 mins post challenge by plethysmometer. Format: functional. The following applies: 3 h.
Test [16] deals with Rattus norvegicus. The test is described as follows: Antiinflammatory activity against carrageenan-induced paw edema in Sprague-Dawley rat assessed as paw volume at 10 mg/kg, po measured 60 mins post challenge by plethysmometer (reference value: 0.90 +/- 0.03 ml). Type of test: functional.
For test [17], the system named is Rattus norvegicus. The test is described as follows: Antiinflammatory activity against carrageenan-induced paw edema in Sprague-Dawley rat assessed as paw volume at 20 mg/kg, po measured 120 mins post challenge by plethysmometer (reference value: 1.13 +/- 0.04 ml). Type of test: functional.
Test [18] has as its system Mus musculus. Kind of test: Antiulcerogenic activity in ethanol-induced gastric ulcer Swiss albino mouse model assessed as lesion length at 7.2 mg/kg administered intragastrically for 3 days. Format: functional, Stomach. The following applies: route intragastric. The method in brief:
as §1

In test [19] the test system is Rattus norvegicus. The test is described as follows: Antiulcerogenic activity in pylorus ligation-induced gastric ulcer Sprague-Dawley rat model assessed as stomach peptic activity measuring tyrosine release for 4 hrs at 3.6 mg/kg, po for 3 days (Rvb =5.70 +/-2.40 ug/ml ). Type of test: functional. The gist of the method:
(§2)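 Pylorus-ligated rat model as above (3-day oral dosing, 3.6 or 7.2 mg/kg, 5 h ligation). Gastric juice sample (0.1 ml) was incubated with 2.9 ml acid hemoglobin substrate (2.5 g/100 ml, pH 2.2) for 30 min at 37 °C. Reaction was stopped with ice-cold 0.6 M TCA and centrifuged. Liberated amino acids were read by Lowry, expressed as µg tyrosine/ml.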

Test [20] relates to Rattus norvegicus. Kind of test: Antiulcerogenic activity in pylorus ligation-induced gastric ulcer Sprague-Dawley rat model assessed as stomach peptic activity measuring tyrosine release for 4 hrs at 7.2 mg/kg, po for 3 days (Rvb =5.70 +/-2.40 ug/ml ). Format: functional. The method in brief: as §2
Test [21] relates to Rattus norvegicus. Kind of test: Antiinflammatory activity against carrageenan-induced paw edema in Sprague-Dawley rat assessed as paw volume at 10 mg/kg, po measured 120 mins post challenge by plethysmometer (reference value: 1.13 +/- 0.04 ml). Type of test: functional.
Test [22] relates to Rattus norvegicus. Kind of test: Antiinflammatory activity against carrageenan-induced paw edema in Sprague-Dawley rat assessed as inhibition of paw volume at 20 mg/kg, po measured 180 mins post challenge by plethysmometer. Format: functional. The following applies: 3 h.

Take `COc1ccnc(CNc2ccc3[nH]c(C)nc3c2)c1OC`: the pH with Rattus norvegicus [1] is 4.01; in the test with Rattus norvegicus [2] it was 3.64. The Activity was 2.98 mL with Rattus norvegicus [3]; 2.6 mL with Rattus norvegicus [4]; 0.65 mL with Rattus norvegicus [5]; 0.65 mL with Rattus norvegicus [8]; 0.7 mL with Rattus norvegicus [9]; 7.91 µmol with Rattus norvegicus [10]. Moreover, the Activity with Mus musculus [12] was determined as 88 mm; in the test on Rattus norvegicus [13] it was 6.88 µmol; with Rattus norvegicus [16] it was 0.7 mL; with Rattus norvegicus [17], 0.69 mL; with Mus musculus [18], 67 mm; in the test with Rattus norvegicus [19], 5.02 µg/mL. The Activity with Rattus norvegicus [20] was 4.74 µg/mL; in the test on Rattus norvegicus [21], 0.88 mL. The inhibition in vivo (as a rule, the drop in the measured response relative to a control, in per cent) at 7.2 mg/kg in the test on Mus musculus [6] was determined as 46.8%. The inhibition result in the test on Rattus norvegicus [7] is “Dose-dependent effect”. Further, in the test on Rattus norvegicus [11], the inhibition in vivo at 10 mg/kg turned out to be 15%. Besides, the inhibition in vivo at 3.6 mg/kg in the test with Mus musculus [14] was 30%. The inhibition in vivo at 30 mg/kg with Rattus norvegicus [15] was determined as 61%. Further, the inhibition in vivo at 20 mg/kg with Rattus norvegicus [22] stood at 57%.

Source of the values: ChEMBL document CHEMBL2331277, “Design, synthesis and pharmacological evaluation of omeprazole-like agents with anti-inflammatory activity” (2013).
